Screens from PubChem BioAssay.
Many of the other results were omitted from the sample, so hits are more common in it than they were.
LANA-nucl inh – inhibitors of KSHV LANA binding to nucleosomes | z-score (concentration not given with the values) | actives 0.3% (n = 51,000) | FITC-LANA1-23 / chicken nucleosome fluorescence polarization; stronger effect = lower value | AID 720717;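 active = both repeat wells score below -2 in polarization z-score versus plate sample wells, excluding overly bright wells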
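Test system: purified chicken nucleosomes with FITC-labelled LANA N-terminal peptide (1-23); Input: 240 nM purified chicken nucleosomes (480 nM peptide binding sites), final; Medium: TEN-BT buffer, pH 7.5; Timing: 10–45 min, room temperature; Technique: fluorescence polarization, 480 nm excitation, 535 nm parallel and perpendicular emission; Replication: duplicates.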
BasE inh – BasE siderophore biosynthesis inhibition | inhibition, % (concentration not given with the values) | actives 0.1% (n = 84,000) | purified BasE, fluorescence polarization binding displacement; in the data active = inhibition above about 25%, passing the limit was not always enough
Each line names hits and unclear results; the compound was inactive in the other large screens.

CN(C)C(=O)Oc1cccc2cccnc12	none
COCCN1C(=O)C(C(=O)O)C2CC1(C)Oc1ccccc12 (stereo unspecified)	none
C=CCn1cc(C=C2C(=O)NC(=O)NC2=O)c2ccccc21	LANA-nucl inh -2.45
CC(=O)Oc1ccc(Cl)c2cccnc12	BasE inh 30.4
CC(C)CNC1CCC(O)CC1 (stereo unspecified)	none (no result: LANA-nucl inh)
CCn1nc(-c2ccccc2)nc2c(=O)n(C)c(=O)nc1-2	LANA-nucl inh -9.3
COc1ccc(CN2CCN(Cc3ccccc3)CC2)cc1	none
CC(C)OP(C)(=O)C(N)=O (stereo unspecified)	none (no result: LANA-nucl inh)
O=C1NC(=O)C(=Cc2cn(CCOc3ccc4c(c3)OCO4)c3ccccc23)C(=O)N1	none (no result: LANA-nucl inh)
